This is a sample that favours compounds with a hit; in the whole collection about 0.77% have one here.
mIAP block – blocks mouse intestinal alkaline phosphatase; purified mouse IAP, CDP-Star luminescence, 30 min; 330,000 tested, 0.2% active; inhibition, % at 10 µM;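 active means inhibition of at least 40% at 10 µM in the primary screen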;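 further: plate controls were DMSO with enzyme for no effect and no enzyme wells for full effect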
bIAP inhibitor – blocks bovine intestinal alkaline phosphatase activity; inhibition, % at 20 µM; 190,000 tested, under 10 active; AID 1019; purified bovine IAP, CDP-star luminescence, 30 min;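 active means over 50% inhibition of intestinal alkaline phosphatase at 20 µM in the single-dose screen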
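Assay system: bovine IAP enzyme; medium: DEA buffer 100 mM, pH 9.8, with MgCl2 1.0 mM, ZnCl2 0.02 mM; doses: 20 µM single dose; incubation: enzyme reaction for 30 min at room temperature; detection: CDP-star luminescence signal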
hIAP act – increases human intestinal alkaline phosphatase activity. activation factor at 10 µM. AID 2524. 330,000 tested, 0.16% active. P09923. purified human IAP, CDP-Star luminescence, 30 min; active compounds read high; 1 = vehicle-only enzyme, 0 = enzyme-free background;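 active means activation factor of the enzyme at least 2-fold when tested at 20 µM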
Target sequence (P09923 whole entry, looked up): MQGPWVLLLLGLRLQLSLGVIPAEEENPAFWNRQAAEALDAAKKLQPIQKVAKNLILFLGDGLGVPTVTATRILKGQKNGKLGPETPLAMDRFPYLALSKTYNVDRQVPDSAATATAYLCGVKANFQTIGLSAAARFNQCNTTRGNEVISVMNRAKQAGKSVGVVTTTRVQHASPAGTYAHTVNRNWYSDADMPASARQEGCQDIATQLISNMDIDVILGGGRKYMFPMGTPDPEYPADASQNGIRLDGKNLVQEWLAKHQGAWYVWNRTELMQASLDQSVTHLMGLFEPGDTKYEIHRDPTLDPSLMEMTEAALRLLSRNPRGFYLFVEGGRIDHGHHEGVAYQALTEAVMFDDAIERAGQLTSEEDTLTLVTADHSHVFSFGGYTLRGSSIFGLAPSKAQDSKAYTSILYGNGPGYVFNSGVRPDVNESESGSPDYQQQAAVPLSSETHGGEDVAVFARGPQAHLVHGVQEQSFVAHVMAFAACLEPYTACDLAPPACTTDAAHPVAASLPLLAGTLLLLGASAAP
mIAP activ – mouse IAP activation. muIAP, CDP-Star luminescence, 30 min; active compounds read high; 1 = vehicle-only enzyme signal, 0 = enzyme-free wells. activation factor at 10 µM. 330,000 tested, 0.24% active. AID 2805;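 active means activation factor of at least 2 at 20 µM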
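Assay system: mouse IAP enzyme; reagent: chemiluminescent substrate CDP-Star; dosing: test compounds delivered from DMSO solution; schedule: 30 min at room temperature; measured by: luminescence from enzymatic CDP-Star hydrolysis; controls: DMSO-only wells and no-enzyme negative control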
hIAP inh – blocks human intestinal alkaline phosphatase; P09923; purified IAP, CDP-Star luminescence, 30 min; inhibition, % at 10 µM; 330,000 tested, 0.12% active; AID 2544;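 active means inhibition reaching a set limit with compound at 10 µM in the primary screen, cut at about 35% in these data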;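 further: plate controls were DMSO wells with enzyme for no effect and no-enzyme buffer wells for full effect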
bIAP act – intestinal alkaline phosphatase (bovine) activation; purified bovine IAP, CDP-star luminescence, 30 min; active compounds read high; fold of DMSO-control signal, blank-subtracted; activation factor at 20 µM; 200,000 tested, 0.17% active; AID 1016;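 active means activation factor of 2 or more at 20 µM, a signal rise over negative controls twice the positive control's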
An asterisk follows results filed as active; i = inactive; nt = no result shown.

SMILES | mIAP block | bIAP inhibitor | hIAP act | mIAP activ | hIAP inh | bIAP act
Nc1nnc(Cc2ccccc2)s1 | -2.2 | 13.8 | 1.14 | 1.02 | -14.0 | 0.9
O=C1N=C(N2CCOCC2)S/C1=C/c1cc2c(cc1[N+](=O)[O-])OCO2 | 5.0 | nt | 0.96 | 0.95 | 4.0 | nt
O=C(Nc1ccc(Cl)cc1)Nc1ccc(-c2cnco2)cc1 | -104.8 | nt | 0.942 | 2.05* | 5.8 | nt
Fc1ccc(N2N=C(c3cccs3)CC2c2ccccc2)cc1 (configuration not stated) | -80.1 | -33.8 | 1.01 | 1.8 | -0.9 | 1.3
O=C(Nc1ccccc1-c1ccccc1)NC1CC2CCCC(C1)N2CCc1ccccc1 (configuration not stated) | -131.2 | -8.5 | 0.895 | 2.31* | 10.5 | 1.1
COc1ccc(-c2nnn(CC(=O)N(Cc3cccs3)C(C)C(=O)NC3CCCC3)n2)cc1OC (configuration not stated) | -7.2 | -25.0 | 0.945 | 1.07 | 5.5 | 1.3
Cc1cc(OCC(=O)Nc2cccc(S(=O)(=O)N3CCCCC3)c2)ccc1Cl | -207.1 | nt | 1 | 3.07* | -0.5 | nt
Cc1ccccc1NCC(=O)N/N=C/c1c(C)c(C(=O)c2ccc(Cl)cc2)n2ccccc12 | 17.8 | -3.0 | 0.989 | 0.822 | 1.1 | 1
COc1ccc(Cl)cc1-c1n[nH]c(=S)n1Cc1ccccc1 | 41.7* | nt | 1.06 | 0.583 | -5.9 | nt
Cc1cc(=O)n2nc(N3CCC(C(=O)NCc4cccc(Cl)c4)CC3)sc2n1 | -2.0 | nt | 1.23 | 1.02 | -22.9 | nt
O=C(Nc1ccc(Oc2ccc(NC(=O)Nc3ccccc3Cl)cc2)cc1)Nc1ccccc1Cl | -102.1 | nt | 1.01 | 2.02* | -0.7 | nt
S=C(Nc1ccc(Cl)cc1)NC1CC2CCC(C1)N2Cc1ccccc1 (configuration not stated) | -125.8 | -14.8 | 1.26 | 2.26* | -26.0 | 1.1
Cc1ccc(NC(=O)NCCCc2ccccc2)cc1 | -116.9 | 26.8 | 0.956 | 2.17* | 4.4 | 0.7
O=C(NCc1ccccc1CN1CCCC1)c1cc2cc(Cl)ccc2o1 | 16.7 | nt | 1.12 | 0.833 | -12.1 | nt
O=C(Cc1ccccc1)c1nnc(-c2ccccc2)o1 | 5.4 | 1.3 | 1.03 | 0.946 | -3.2 | 1
COc1ccc(C2=NOC(Cn3nc(-c4ccccc4)cc3C(=O)NCc3cccc(C(F)(F)F)c3)C2)cc1 (configuration not stated) | -223.7 | nt | 1.08 | 3.24* | -8.3 | nt
CC(=O)Nc1ccc(C(=O)N(C)C(C(=O)Nc2ccccc2)c2ccccn2)cc1 (configuration not stated) | 1.4 | 24.1 | 0.926 | 0.986 | 7.4 | 0.8
COc1ccc(C[C@H]2CN3C(=NC[C@H]3Cc3ccccc3)N2CCNC(=O)CCC2CCCCC2)cc1 | -4.9 | -139.8 | 1.01 | 1.05 | -1.0 | 2.4*
CCCc1c(NC(=O)Nc2ccc(F)cc2)cnn1-c1ccccc1 | -130.0 | nt | 0.948 | 2.3* | 5.2 | nt
S=C(NCc1cccnc1)Nc1cccc(Cl)c1 | -13.8 | 10.7 | 1.04 | 1.14 | -3.9 | 0.9
O=C1C2C3C=CC(C3)C2C(=O)N1CCN1CCN(Cc2ccc([N+](=O)[O-])cc2)CC1 (configuration not stated) | 1.1 | -7.6 | 0.977 | 0.989 | 2.3 | 1.1
COc1cc(CNCc2ccccn2)ccc1OCc1ccc(Cl)cc1Cl | -25.2 | -174.3 | 1.59 | 1.25 | -58.7 | 2.7*
CC(C)N1CC(O)=C(c2nc3ccccc3[nH]2)C1=N | -15.1 | -122.3 | 1.01 | 1.15 | -1.2 | 2.2*
O=C(Nc1ccccc1Cl)C1CCN(Cc2cnn(-c3ccccc3)c2-n2cccc2)CC1 | 7.6 | -43.6 | 1.01 | 0.924 | -1.3 | 1.4
COc1ccc(CN2C(=O)/C(=C/c3ccncc3)SC2=S)cc1 | 13.7 | -4.1 | 1.12 | 0.863 | -12.1 | 1
SMILES | mIAP block | bIAP inhibitor | hIAP act | mIAP activ | hIAP inh | bIAP act
Cc1cccc(NC(=S)NC2CC3CCCC(C2)N3Cc2cccs2)c1 (configuration not stated) | -488.0 | -20.0 | 0.898 | 5.88* | 10.2 | 1.2
CCO[C@@H]1OC(C(N)=O)=C[C@H](C2CCCCC2)[C@H]1CCCO | 45.0* | nt | 1.09 | 0.55 | -9.2 | nt
CN(C(=O)c1ccccc1)C1c2c(ccc3ccccc23)OCC1CO (configuration not stated) | 0.9 | nt | 0.928 | 0.991 | 7.2 | nt
CCOC(=O)N1CCN(C(=O)C2CCN(C(=O)c3ccc(C(C)(C)C)cc3)CC2)CC1 | 2.2 | nt | 0.92 | 0.978 | 8.0 | nt
COc1cc(/C=C2\SC(=S)N(NC(=O)c3ccccc3O)C2=O)ccc1O | 36.9 | nt | 0.825 | 0.631 | 17.5 | nt
NC1=NN=C(N2N=C(c3ccccc3)CC2(O)C(F)(F)F)n2ncnc2C1 (configuration not stated) | 27.8 | -41.3 | 1.1 | 0.722 | -9.7 | 1.4
COc1ccc(NC(=O)CN(c2cc(C)cc(C)c2)S(=O)(=O)c2c(C)noc2C)cc1OC | -110.4 | 4.3 | 1.15 | 2.1* | -14.8 | 1
CCc1ccc(NC(=O)C2CCCN(S(=O)(=O)c3ccc4c(c3)CC(C)N4C(C)=O)C2)cc1 (configuration not stated) | -32.2 | nt | 1.14 | 1.32 | -13.8 | nt
CNC(=S)NNC(=O)c1cccn(Cc2ccc(Cl)c(Cl)c2)c1=O | 22.1 | -19.0 | 1.81 | 0.779 | -80.9 | 1.2
S=C(NCc1cccnc1)Nc1cc(Cl)cc(Cl)c1 | -109.2 | nt | 0.919 | 2.09* | 8.1 | nt
S=C(Nc1ccc(Cl)cc1)NC1CC2CCCC(C1)N2C1CC1 (configuration not stated) | -163.7 | -19.4 | 1.11 | 2.64* | -11.5 | 1.2
O=C(O)c1ccc(NS(=O)(=O)c2ccc3c(c2)C2C=CCC2C(c2ccccc2F)N3)cc1 (configuration not stated) | 5.5 | 10.6 | 0.934 | 0.945 | 6.6 | 0.9
CCc1ccc(NC(=O)C(CC)Sc2nc3cc4c(cc3c(=O)n2Cc2ccco2)OCO4)cc1 (configuration not stated) | -27.4 | -190.7 | 1.06 | 1.27 | -6.5 | 2.9*
COc1ccc(S(=O)(=O)Nc2cccc(/C=C/C(=O)O)c2)cc1 | -0.6 | -357.2 | 0.965 | 1.01 | 3.5 | 4.6*
CCOC(=O)c1c(C)[nH]c(C(=O)N/N=C\c2ccccc2O)c1C | nt | -18.5 | nt | nt | nt | 1.2
Cc1ccc(NC(=O)Cc2csc(-c3ccccc3)n2)cc1F | -2.5 | -2.2 | 0.645 | 1.02 | 35.5* | 1
O=C(CCCc1nc2ccccc2s1)NC(c1ccccc1)c1ccccc1 | -23.7 | -1.0 | 0.933 | 1.24 | 6.7 | 1
O=C(CN1C(=O)/C(=C/c2cccc(Br)c2)SC1=S)N1CCCC1 | -5.8 | 25.0 | 1.04 | 1.06 | -3.7 | 0.8
Cc1cc(C)cc(NC(=S)NCCSc2ccc(Cl)cc2)c1 | -128.5 | -4.1 | 1.02 | 2.29* | -2.2 | 1
COC(=O)c1cc(NC(=O)Nc2ccccc2)ccc1Cl | -150.3 | 44.1 | 1.03 | 2.5* | -2.6 | 0.6
S=C(NCc1ccccc1)Nc1ccc(Cl)cc1 | -72.4 | 11.9 | 0.911 | 1.72 | 8.9 | 0.9
COc1ccccc1CNC(=O)c1cc(-c2ccccc2)nn1Cc1cc(C)no1 | -57.4 | nt | 0.985 | 1.57 | 1.5 | nt
